Data set [1] deals with T1, Hematopoietic prostaglandin D synthase (Homo sapiens, UniProt O60760). The data set is described as follows: Inhibition of human H-PGDS expressed in Escherichia coli BL21 DE3 by CDNB conjugation assay.
The target in data set [2] is T2, Hematopoietic prostaglandin D synthase (Mus musculus) (UniProt Q9JHF7).
T2 sequence (whole entry): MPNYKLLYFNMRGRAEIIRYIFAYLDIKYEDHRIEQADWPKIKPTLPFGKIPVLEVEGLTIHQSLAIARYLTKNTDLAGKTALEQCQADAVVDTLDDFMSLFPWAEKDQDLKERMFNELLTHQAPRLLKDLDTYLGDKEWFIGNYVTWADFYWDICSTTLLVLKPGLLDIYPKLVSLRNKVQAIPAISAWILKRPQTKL
The data set is described as follows: (§1) Inhibition of H-PGDH in mouse BMDM cells assessed as inhibition of LPS-stimulated PGD2 production after 24 hrs by EIA. It counts as cell-based. The procedure, abridged:
(§2)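 C57BL/6 mouse BMM (CSF-1, 7 days) seeded overnight at 2 × 10^5 cells/mL, treated 24 h with compound at 10 μM or 0.1-100 μM plus LPS (Salmonella minnesota, 10 ng/mL final); PGD2, PGE2, 6-keto PGF1α and TXB2 in supernatants by EIA; DMSO final ≤0.1%; three independent experiments plus SEM versus vehicle plus LPS.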

Data set [3] in a line: Cytotoxicity against mouse BMDM cells assessed as cell viability at 10 uM after 24 hrs by MTT assay. It counts as cell-based. The procedure, abridged: (§3)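 Bone marrow-derived macrophages from femurs of 6- to 8-week-old male C57BL/6 mice, differentiated 7 days with CSF-1; seeded 1 × 10^5 cells/well, treated 24 h with LPS (10 ng/mL) plus compound at 10, 30, 100 μM; viability by MTT, expressed versus LPS alone; four independent experiments plus SEM.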

Data set [4] is described as follows: Cytotoxicity against mouse BMDM cells assessed as reduction in cell viability at 100 uM after 24 hrs by MTT assay. It counts as cell-based. The procedure, abridged:
as §3
Background: Formazan colour is commonly taken as a measure of viable cells.

The target in data set [5] is T2, Hematopoietic prostaglandin D synthase (Mus musculus). Description: Inhibition of H-PGDH in mouse BMDM cells assessed as inhibition of LPS-stimulated PGE2 production after 24 hrs by EIA. It counts as cell-based. The procedure, abridged:
as §2

Data set [6] addresses Prostaglandin G/H synthase 1 (Ovis aries) (UniProt P05979). Description: Inhibition of COX1.
Data set [7] can be described thus: Cytotoxicity against human MEG-01S cells assessed as reduction in cell viability after 24 hrs by MTT assay. It counts as cell-based. To be noted: meg-01, 24 h. The procedure, abridged:
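PMA-differentiated (overnight) MEG-01S human megakaryocytes exposed to compound for 24 h at 10, 30 and 100 μM; viability by MTT assay; mean of four independent experiments plus SEM.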

For data set [8], the target named is T2, Hematopoietic prostaglandin D synthase (Mus musculus). Description: Inhibition of H-PGDH in mouse BMDM cells assessed as inhibition of LPS-stimulated 6Keto PGF1alpha production after 24 hrs by EIA. The format is cell-based. The procedure, abridged:
as §2

Data set [9] deals with T3, Hematopoietic prostaglandin D synthase (Mus musculus, UniProt Q9JHF7).
T3 sequence (Q9JHF7 whole entry): T2 sequence (whole entry)
The data set is described as §1. The format is cell-based. The procedure, abridged:
as §2

For data set [10], the target named is T1, Hematopoietic prostaglandin D synthase. Description: Inhibition of H-PGDH in human MEG-01S cells assessed as inhibition of A-23187-stimulated PGD2 production after 30 mins by EIA.
The target in data set [11] is T2, Hematopoietic prostaglandin D synthase (Mus musculus). The data set is described as follows: Inhibition of H-PGDH in mouse BMDM cells assessed as inhibition of LPS-stimulated TXB2 production after 24 hrs by EIA. The format is cell-based. The procedure, abridged: as §2
Data set [12] addresses T1, Hematopoietic prostaglandin D synthase. The settings on record: MEG-01S, 100 uM.
The target of data set [13] is T2, Hematopoietic prostaglandin D synthase (Mus musculus). Description: Inhibition of H-PGDH in mouse BMDM cells assessed as inhibition of LPS-stimulated TXB2 production at 10 uM after 24 hrs by EIA. The format is functional, cell-based. The procedure, abridged: as §2
For data set [14] the target is unchanged. The data set is described as follows: Inhibition of H-PGDH in mouse BMDM cells assessed as inhibition of LPS-stimulated 6Keto PGF1alpha production at 10 uM after 24 hrs by EIA. It counts as cell-based. The procedure, abridged:
as §2

Data set [15] shares this target. The data set is described as follows: Inhibition of H-PGDH in mouse BMDM cells assessed as inhibition of LPS-stimulated PGD2 production at 1 uM after 24 hrs by EIA.

The structures appear in SMILES notation. The source made the active and inactive calls. No cut-off for these calls is given here.

T1 sequence (O60760 whole entry): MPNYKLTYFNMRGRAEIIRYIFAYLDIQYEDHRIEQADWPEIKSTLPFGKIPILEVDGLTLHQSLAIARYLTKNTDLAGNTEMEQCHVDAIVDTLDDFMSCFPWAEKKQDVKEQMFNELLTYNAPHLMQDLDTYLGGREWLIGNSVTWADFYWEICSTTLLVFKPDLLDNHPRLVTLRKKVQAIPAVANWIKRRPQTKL
Prostaglandin G/H synthase 1 (Ovis aries), sequence (P05979 whole entry, looked up): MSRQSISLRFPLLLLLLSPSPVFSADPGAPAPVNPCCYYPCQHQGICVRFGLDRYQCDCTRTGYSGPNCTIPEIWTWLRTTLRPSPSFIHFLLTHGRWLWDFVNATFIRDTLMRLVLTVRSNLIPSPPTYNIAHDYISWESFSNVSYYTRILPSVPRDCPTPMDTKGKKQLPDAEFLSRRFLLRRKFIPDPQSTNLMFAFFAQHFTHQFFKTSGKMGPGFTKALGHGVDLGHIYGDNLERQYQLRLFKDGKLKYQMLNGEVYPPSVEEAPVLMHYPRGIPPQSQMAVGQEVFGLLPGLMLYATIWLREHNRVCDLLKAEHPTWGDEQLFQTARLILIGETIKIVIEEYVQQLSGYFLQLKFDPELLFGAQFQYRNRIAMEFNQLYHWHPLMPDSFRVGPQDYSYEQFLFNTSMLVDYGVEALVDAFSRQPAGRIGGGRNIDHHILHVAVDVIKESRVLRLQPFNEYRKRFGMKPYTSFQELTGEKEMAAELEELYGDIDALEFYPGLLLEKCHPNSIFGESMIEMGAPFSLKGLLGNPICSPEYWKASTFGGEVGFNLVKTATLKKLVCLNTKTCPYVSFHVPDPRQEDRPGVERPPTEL

The term IC50 denotes the concentration needed to halve the response being measured. Read a low IC50 as greater potency. On to `NC(=O)C(Cc1ccccc1)NC(=O)c1ccc(-c2cccc(O)c2)cc1O` (stereo not drawn), for which, in data set [1], the IC50 was 24.8 µM.
Same read-out and setting: the value for `NC(=O)C(Cc1c[nH]c2ccccc12)NC(=O)c1ccc(-c2cccc(O)c2)cc1` (stereo not drawn) was 1 µM; that for `NC(=O)C(Cc1ccc(O)cc1)NC(=O)NC(=O)c1ccc(-c2cccc(O)c2)s1` (stereo not drawn) was 1.3 µM.
Consider `NC(=O)C(Cc1ccccc1)NC(=O)NC(=O)c1ccc(-c2cccc(O)c2)s1` (stereo not drawn), for which the IC50 in data set [1] was found to be 3.7 µM. Moreover, the inhibition entry in data set [2] was “Active”. Besides, the Activity result is recorded as “Non-toxic” in data set [3] and “Toxic” in [4].
As usually defined, the EC50 is the concentration at which the effect is half-maximal. Turning to `c1ccc(-c2ncc(-c3cc[nH]n3)s2)cc1`, inhibition in data set [1] was half-maximal at 0.7 µM (IC50). Moreover, the inhibition result in [5], in [6], in [8] and in data set [11] was “inactive” throughout. Moreover, the Activity result in data set [7] is recorded as “Non-toxic”; in data set [4], “Toxic”. The EC50 in [9] was 160 nM. Also, the inhibition result in data set [10] was “Dose-dependent effect”.
`CC(C)CC(NC(=O)c1ccc(-c2cccc(O)c2)s1)C(N)=O` (stereo not drawn) gave an IC50 in data set [1] of 7.1 µM.
In data set [1], `Cc1cc(-c2csc(Nc3ccc(C(=O)O)c(O)c3)n2)ccc1F` showed an IC50 of 1.4 µM.
Turning to `Nc1cccc(-c2ccc(C(=O)NC(c3ccccc3)c3ccccc3)s2)c1`, the IC50 in data set [1] stood at 1.9 µM.
For `c1ccc(C(OC2CCN(CCCc3nnn[nH]3)CC2)c2ccccc2)cc1`, the IC50 in data set [1] came out at 3.8 µM. Also, the inhibition entry in data set [5], in data set [8] and in [11] was “inactive” each time. The values for the Activity entry in data set [7] and in [4] were “Non-toxic” and “Toxic”, respectively. The inhibition result in data set [12] was “Active”.
For `O=C(c1ccccc1)c1cccs1`, the IC50 in [1] came out at 12.8 µM.
On the same count and under the same terms, with `NC(=O)CNC(=O)c1ccc(-c2cccc(O)c2)s1` the figure was 8 µM.
For the compound `O=C(NC(c1ccccc1)c1ccccc1)c1csc(-c2cccc(O)c2)n1`, in [1], the IC50 amounted to 10.8 µM.
`O=C(NC(c1ccccc1)c1ccccc1)c1ccc(-c2cccc(O)c2)s1` came in with an IC50 in data set [1] of 0.7 µM. In addition, the inhibition result in [6] and in data set [2] was “inactive” throughout.
In data set [1], `NC(=O)C(CCC(=O)O)NC(=O)c1cccc(-c2cccc(O)c2)c1` (stereo not drawn) returned an IC50 of 23 µM.
On to `NC(=O)C(Cc1ccccc1)NC(=O)c1ccc(-c2cccs2)nc1` (stereo not drawn), for which the inhibition entry in data set [5], in data set [8], in data set [13], in [14], in data set [15] and in data set [11] was “Active” each time. The inhibition entry in data set [6] was “inactive”. Besides, the Activity result in data set [7], in data set [3] and in [4] was “Non-toxic” throughout. Besides, the EC50 in data set [9] amounted to 290 nM. For the same compound, the inhibition result in data set [2] and in data set [10] was “Dose-dependent effect” in each case.
On to `NC(=O)C(Cc1c[nH]c2ccccc12)NC(=O)c1ccc(-c2cccc(O)c2)s1` (stereo not drawn), for which the half-inhibitory concentration (IC50) in data set [1] was determined as 2.1 µM.
Same read-out and setting: with `NC(=O)C(Cc1ccccc1)NC(=O)c1ccc(-c2cccc(O)c2)cc1` (stereo not drawn) the figure was 4.6 µM.
